Data as given in ChEMBL document CHEMBL1140187, “Anti-inflammatory cembranoids from the soft corals Sinularia querciformis and Sinularia granosa” (J Nat Prod, 2008).

What was measured:
HEp-2 [1] = assay: Cytotoxicity against human Hep2 cells by MTT method; assay type: functional; conditions: HEp-2, read-out: ED50
HeLa [2] = assay: Cytotoxicity against human HeLa cells by MTT method; assay type: functional; conditions: read-out: ED50
MCF7 [3] = assay: Cytotoxicity against human MCF7 cells; assay type: functional, cell-based
[4] = Cytotoxicity against human Doay cells; assay type: functional, cell-based
MCF7 [5] = assay: Cytotoxicity against human MCF7 cells by MTT method; assay type: functional; conditions: MCF7, read-out: ED50
[6] = Cytotoxicity against human Doay cells by MTT method; assay type: functional; conditions: read-out: ED50
HeLa [7] = assay: Cytotoxicity against human HeLa cells; assay type: functional, cell-based
HEp-2 [8] = assay: Cytotoxicity against human Hep2 cells; assay type: functional, cell-based
RAW264.7 [9] = assay: Reduction of LPS-induced iNOS expression in mouse Raw264.7 cells at 10 uM preincubated for 5 mins before LPS challenge relative to control; assay type: functional; parameters: scale not given: the % may be the effect or the level left
In short: (§1)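 RAW 264.7 murine macrophages grown in DMEM with 10% heat-inactivated FBS at 37 °C, 5% CO2, plated at 3 × 10^6 cells per 60 mm dish. Compound added 5 min before LPS (0.01 µg/mL), then 16 h incubation. Lysates were analysed by Western blot against iNOS and COX-2 (1:1000), with β-actin as loading control and ECL detection. Band IOD was expressed relative to the LPS-only control; one-way ANOVA with Student-Newman-Keuls test.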

RAW264.7 [10] = assay: Reduction of LPS-induced COX2 expression in mouse Raw264.7 cells at 10 uM preincubated for 5 mins before LPS challenge relative to control; assay type: functional; parameters: scale not given: the % may be the effect or the level left; in short: as §1

SMILES	EC50 (HEp-2 [1])	EC50 (HeLa [2])	IC50 (MCF7 [3])	IC50 [4]	EC50 (MCF7 [5])	EC50 [6]	IC50 (HeLa [7])	IC50 (HEp-2 [8])	Activity (RAW264.7 [9])	Activity (RAW264.7 [10])
C=C1C(=O)O[C@]2(C)CC[C@@H]1C[C@H](O)[C@@]1(C)CC[C@H](OC(C)=O)[C@@](C)(CCC2=O)O1 [QUERCIFORMOLIDE A]	> 20 µg/mL	> 20 µg/mL	> 20 µg/mL	> 20 µg/mL	> 20 µg/mL	> 20 µg/mL	> 20 µg/mL	> 20 µg/mL	–	–
C=C1C(=O)O[C@]2(C)CC[C@@H]1C[C@H](OC(C)=O)[C@@]1(C)CC[C@H](O1)[C@](C)(O)CC[C@H]2OC(C)=O [QUERCIFORMOLIDE C]	> 20 µg/mL	> 20 µg/mL	–	> 20 µg/mL	> 20 µg/mL	> 20 µg/mL	> 20 µg/mL	> 20 µg/mL	23.7%	–
C=C1C(=O)O[C@]2(C)CC[C@@H]1C[C@H](OC(C)=O)[C@@]1(C)CC[C@H](O1)[C@](C)(O)CCC2=O	> 20 µg/mL	> 20 µg/mL	–	> 20 µg/mL	> 20 µg/mL	> 20 µg/mL	> 20 µg/mL	> 20 µg/mL	20.3%	14%
C=C1C(=O)O[C@]2(C)CC[C@@H]1C[C@H](OC(C)=O)[C@@]1(C)CC[C@H](O1)C(=C)CC[C@H]2OC(C)=O [GRANOSOLIDE B]	> 20 µg/mL	> 20 µg/mL	–	> 20 µg/mL	> 20 µg/mL	> 20 µg/mL	> 20 µg/mL	> 20 µg/mL	–	–
C=C1C(=O)O[C@]2(C)CC[C@@H]1C[C@H](O)[C@@]1(C)CC[C@H](O1)[C@](C)(O)CCC2=O	> 20 µg/mL	> 20 µg/mL	–	> 20 µg/mL	> 20 µg/mL	> 20 µg/mL	> 20 µg/mL	> 20 µg/mL	–	17.4%
C=C1C(=O)O[C@]2(C)CC[C@@H]1C[C@H](O)[C@@]1(C)CC[C@H](O1)C(=C)CC[C@H]2OC(C)=O [GRANOSOLIDE A]	> 20 µg/mL	> 20 µg/mL	–	> 20 µg/mL	> 20 µg/mL	> 20 µg/mL	> 20 µg/mL	> 20 µg/mL	–	–
C=C1C(=O)O[C@]2(C)CC[C@@H]1C[C@H](O)[C@@]1(C)CC[C@H](O1)[C@](C)(O)CC[C@H]2OC(C)=O [QUERCIFORMOLIDE B]	> 20 µg/mL	> 20 µg/mL	–	> 20 µg/mL	> 20 µg/mL	> 20 µg/mL	> 20 µg/mL	> 20 µg/mL	–	–
C=C1C(=O)O[C@]2(C)CC[C@@H]1C[C@H](O)[C@@]1(C)CC[C@H](O1)[C@](C)(O)CC[C@H]2O [QUERCIFORMOLIDE D]	> 20 µg/mL	> 20 µg/mL	–	> 20 µg/mL	> 20 µg/mL	> 20 µg/mL	> 20 µg/mL	> 20 µg/mL	–	–
